Fewer inactive variants are shown than the library holds.
B1: tRNA (parent)
chain: GUUCCGUUGGCGUAAUGGUAACGCGUCUCCCUCCUAAGGAGAAGACUGCGGGUUCGAGUCCCGUACGGAACG

Variants of: B1
Assay: yeast fitness relative to wild type (ratio to wild type); higher = fitter; tRNA-Arg(CCU), competitive growth, 37 C, YPD
Procedure, shortened: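 Start and end populations of a pooled competition were compared by 100-nucleotide paired-end sequencing of gene amplicons. The Saccharomyces cerevisiae strains carried tRNA-Arg(CCU) gene variants at the native genomic locus, synthesised with a 3% per-site mutation rate at 69 sites, and competed in YPD at 37°C for 24 hours in six parallel replicates. Darwinian fitness relative to wild type was based on the change in genotype frequencies. Genotypes required ≥ 100 starting reads, and estimates < 0.5 were set to 0.5.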

| Variant | yeast fitness |
| --- | --- |
| C11U C24G U59A C60A | ≤ 0.5 |
| C11G A20C G23A G52C C61U | 0.662 |
| C11G U16C C22U G68U | ≤ 0.5 |
| C11G G56A | 0.721 |
| C11U A45C | 0.836 |
| C11U A45U | 0.951 |
| C11G G18A G23A C60G | ≤ 0.5 |
| C11U A45U A65U | 0.82 |
| C11G G58A A70G | 0.659 |
| C11G U28A A65U A69U | ≤ 0.5 |
| C11G U26C G67C A69C | ≤ 0.5 |
| C11U A42C A57C | ≤ 0.5 |
| C11G C30U A37C C46U | 0.664 |
| C11U G18C C31U C62U | ≤ 0.5 |
| C11U C22U A43C C49U C55G C61U | ≤ 0.5 |
| C11G A21U A42U | ≤ 0.5 |
| C11A U26C C29G C31U | 0.655 |
| C11G C30A U47G U53C | 0.597 |
| C11G C24G C27A U28C A65U | 0.533 |
| C11U A21C C22G U54C C62A | ≤ 0.5 |
| C11U C46G G51A C55U G63U | ≤ 0.5 |
| C11G C60G A65C | ≤ 0.5 |
| C11U C22U U54C G56C G58A | ≤ 0.5 |
| C11A U28G C33A A42C | ≤ 0.5 |

| Variant | yeast fitness |
| --- | --- |
| C11G A42U A43C | ≤ 0.5 |
| C11G U16G G38C U54A C66A | 0.648 |
| C11U C34A | 0.758 |
| C11U C61U A65C | ≤ 0.5 |
| C11G A14G G17A A37G G48C C62U C66G A70G | ≤ 0.5 |
| C11G C24U U35A | 0.622 |
| C11U C49G C62U | ≤ 0.5 |
| C11U A15U A21C C24G C29U A42C U59G G67U | ≤ 0.5 |
| C11G C31U G41C | ≤ 0.5 |
| C11U A14G G23A | 0.504 |
| C11U A14G C27U C31U A36C G44C A45G G56C | ≤ 0.5 |
| C11U C49U G56A A65C | ≤ 0.5 |
| C11G G39C G50C | 0.545 |
| C11G G25A G56A C60A C62U G68C | ≤ 0.5 |
| C11U C30G U35A C46U G51A G56A | ≤ 0.5 |
| C11U C22G C34G A70C | ≤ 0.5 |
| C11U A43C C66U | 0.699 |
| C11G C30U C31G C33G A37U U64A | ≤ 0.5 |
| C11U C29U A36U C66U G67A | ≤ 0.5 |
| C11U A15G C24G C27G C31U G41C C49U | ≤ 0.5 |
| C11U C22G A36G | 0.675 |
| C11U C24A G68C | ≤ 0.5 |
| C11G C24G C30U A43U C60G A65C | ≤ 0.5 |
| C11G A36U A40C | 0.612 |

| Variant | yeast fitness |
| --- | --- |
| C11U A20C C22G | 0.576 |
| C11G C29A A40U G52A | ≤ 0.5 |
| C11G C61U G68A | ≤ 0.5 |
| C11U G18A A36U | ≤ 0.5 |
| C11A U53A | 0.59 |
| C11A U53C | 0.556 |
| C11U C24U C29G G38A A40C C61A A65G | ≤ 0.5 |
| C11U A21C A42G C49U A69C A70G | ≤ 0.5 |
| C11G A42U C66G G67U | ≤ 0.5 |
| C11G C24U G68C | 0.523 |
| C11G A21U C24U | ≤ 0.5 |
| C11U A20U C22A C66G | ≤ 0.5 |
| C11G C24G C60A G68A | ≤ 0.5 |
| C11G A15C | 0.528 |
| C11U C49A A57C | ≤ 0.5 |
| C11U A40G G44C U53C C55A A65U | ≤ 0.5 |
| C11G C31U C33U | 0.509 |
| C11U C22G C62U G68C | 0.542 |
| C11G C49G C66A G67U | ≤ 0.5 |
| C11U C29U U59C | ≤ 0.5 |
| C11U C24G A36C A37G A70C | ≤ 0.5 |
| C11U C27G A43C A57U | 0.696 |
| C11G C30A G44C G52C U64G | ≤ 0.5 |
| C11U C34G A69C | 0.535 |

| Variant | yeast fitness |
| --- | --- |
| C11G G17C C34A A43C G56C | ≤ 0.5 |
| C11G A21U C30A G44A G52C A65U | 0.507 |
| C11U G18C A40C G63A | ≤ 0.5 |
| C11G G41A U53C | ≤ 0.5 |
| C11U G17A A40C | ≤ 0.5 |
| C11U A36U G39A | ≤ 0.5 |
| C11G C24U A45C C55U | ≤ 0.5 |
| C11G C22G A45C | ≤ 0.5 |
| C11U A21G C24A C49U A65C | ≤ 0.5 |
| C11G U47A G48A | 0.58 |
| C11U C30G A40C C61U | ≤ 0.5 |
| C11G G39C | 0.6 |
| C11U A21C C27G G39C A57C G68U | ≤ 0.5 |
| C11G U35C A43C G52C U54A | 0.644 |
| C11G A15U C22U A42G | ≤ 0.5 |
| C11G G12A C27U A43G | ≤ 0.5 |
| C11U G12C | 0.75 |
| C11U A14U U19G | ≤ 0.5 |
| C11A U53A C62G | ≤ 0.5 |
| C11U A20U C24U C30U C33A U54A C61G | ≤ 0.5 |
| C11U A21G C29G C61G | ≤ 0.5 |
| C11U C55U | 0.8 |
| C11U C55A | 0.678 |
| C11G A21U G68C | ≤ 0.5 |

| Variant | yeast fitness |
| --- | --- |
| C11A U53A G67A | ≤ 0.5 |
| C11U C24G A57G | ≤ 0.5 |
| C11U A15C U16C A21G | ≤ 0.5 |
| C11G C33A A42C | 0.7 |
| C11G A15C G38C C49G | ≤ 0.5 |
| C11U A45C G52C C61U | ≤ 0.5 |
| C11U C33G A37U | ≤ 0.5 |
| C11U C31G C49U G67A | ≤ 0.5 |
| C11U G17C C62U A69U | 0.567 |
| C11U G17C A21U G56A | ≤ 0.5 |
| C11U A69C | 0.905 |
| C11G C24G C27U C55U | 0.55 |
| C11U C29A A36U G50C C55G C61G | 0.592 |
| C11G A15C C34U A65C | ≤ 0.5 |
| C11U G18C A21G | 0.571 |
| C11U A37C A42G A43U C62A | ≤ 0.5 |
| C11G C49U C61A | 0.582 |
| C11G G17A A20U C33G A43C C61G A65G | ≤ 0.5 |
| C11G U32A A37C G39A A43G G58C C60A C62U | ≤ 0.5 |
| C11G G25A A45C | ≤ 0.5 |
| C11G U16C C27G | ≤ 0.5 |
| C11G C24U C55G | ≤ 0.5 |
| C11G A42U A65G C66G G68A | ≤ 0.5 |
| C11G U32A C33G C34A A57C | ≤ 0.5 |

| Variant | yeast fitness |
| --- | --- |
| C11G U32G U54A U59A G67A | ≤ 0.5 |
| C11G G12A C24A C30G G44C C61G | ≤ 0.5 |
| C11G C22U A36C G52C C66U | ≤ 0.5 |
| C11G C29U C34U G51C C66U | ≤ 0.5 |
| C11G G48A C49G | 0.587 |
| C11G G12A A42U C61A A65U | 0.528 |
| C11U G23C C27A A69U | ≤ 0.5 |
| C11U G23A U35C | 0.573 |
| C11U A57U C60G G68C | ≤ 0.5 |
| C11G C24G C27A U28C G67A | ≤ 0.5 |
| C11G C24U C49U | ≤ 0.5 |
| C11G U26A | 0.583 |
| C11G C24U G67A | ≤ 0.5 |
| C11G U19A C31U A43G G52C | ≤ 0.5 |
| C11U G17A C29A | ≤ 0.5 |
| C11G A36C U47C C49U A69C | ≤ 0.5 |
| C11U C24G C33A A40C C66U | 0.743 |
| C11G G67A | 0.635 |
| C11G C29G G38A G44A C46U C62A | ≤ 0.5 |
| C11U C22A C29G C33U U35C A70C | ≤ 0.5 |
| C11G C34U A42C C66A | ≤ 0.5 |
| C11G G23C A37G A57C | 0.979 |
| C11G C24G C49U | ≤ 0.5 |
| C11G A40C | 0.6 |

| Variant | yeast fitness |
| --- | --- |
| C11U C31U C46G U47A A65C | ≤ 0.5 |
| C11U C31U U35C A69U | ≤ 0.5 |
| C11U C46G C61U | 0.596 |
| C11U C31G A70U | 0.598 |
| C11U A15U C46U | 0.741 |
| C11G C24U U28C A42G C60U C62G | ≤ 0.5 |
| C11G U16A C22U A45U | ≤ 0.5 |
| C11U C31G C46A G63C A65U | 0.531 |
| C11G U59C | 0.589 |
| C11G C30A | 0.588 |
| C11G C29A | 0.518 |
| C11G C55G | 0.594 |
| C11U A15C A36C A37U | ≤ 0.5 |
| C11U C22A A40U C46U C61U | ≤ 0.5 |
| C11U A20G C29G C34G U54C | ≤ 0.5 |
| C11G C22U U53C G68C | 0.521 |
| C11U A20G A36C C49G C61G C62G | ≤ 0.5 |
| C11U C66G A69U | 0.555 |
| C11U C31G C46G G52A C66U | ≤ 0.5 |
| C11G G38C C55U C61G | ≤ 0.5 |
| C11G C29U C34U G68C | ≤ 0.5 |
| C11U G18A A36U G48C C49U | 0.558 |
| C11U A45G U53C | 0.637 |

From the RNAGym collection of RNA variant scans (doi:10.1126/science.aae0568)
